The results in this text go back to ChEMBL document CHEMBL4020742, “Design and optimization of purine derivatives as in vivo active PDE10A inhibitors” (Bioorg Med Chem, 2017).

Data set [1] deals with T1, CYP3A4 (Homo sapiens, UniProt P08684). The data set is described as follows: (§1) Time-dependent inhibition of CYP3A4 in human microsomes at 10 uM using midazolam as substrate preincubated for 5 mins followed by NADPH addition measured 20 mins relative to control. It counts as ADME. As to conditions: human microsomes, probe midazolam, read-out: TDI.
T1 sequence (P08684 whole entry): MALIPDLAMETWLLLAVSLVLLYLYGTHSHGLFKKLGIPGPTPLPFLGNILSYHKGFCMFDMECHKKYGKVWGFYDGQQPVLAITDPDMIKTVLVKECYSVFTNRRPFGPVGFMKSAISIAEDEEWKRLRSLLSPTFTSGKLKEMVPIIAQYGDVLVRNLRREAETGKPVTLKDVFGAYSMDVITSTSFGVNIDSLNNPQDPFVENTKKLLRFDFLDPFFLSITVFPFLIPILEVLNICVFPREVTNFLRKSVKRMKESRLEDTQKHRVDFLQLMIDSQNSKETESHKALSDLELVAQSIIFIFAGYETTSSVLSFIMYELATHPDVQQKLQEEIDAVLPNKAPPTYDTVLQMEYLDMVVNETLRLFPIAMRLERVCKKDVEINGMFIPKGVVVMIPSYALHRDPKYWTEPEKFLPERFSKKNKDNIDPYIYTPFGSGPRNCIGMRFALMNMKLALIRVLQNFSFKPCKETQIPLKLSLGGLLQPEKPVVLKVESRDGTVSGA
Data set [2] addresses T1, CYP3A4. In words: (§2) Inhibition of CYP3A4 in human microsomes at 10 uM using midazolam as substrate preincubated for 5 mins followed by NADPH addition measured 20 mins relative to control. It counts as ADME. As to conditions: human microsomes, probe midazolam, read-out: TDI. In short, it runs like this:
(§3)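 Pooled human microsomes (0.2 mg/mL) in 100 mM phosphate pH 7.4 with a probe cocktail: midazolam 10 µM, dextromethorphan 10 µM, diclofenac 20 µM, phenacetin 100 µM, mephenytoin 100 µM. Test compound was 10 µM; organic solvent was under 1%. After 5 min preincubation at 37 °C, 1 mmol/L NADPH was added and the reaction ran 20 min, keeping substrate conversion below 20%. Metabolite formation was expressed relative to PBS control.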

The target in data set [3] is T2, CYP1A2 (Homo sapiens, UniProt P05177).
T2 sequence (P05177 whole entry): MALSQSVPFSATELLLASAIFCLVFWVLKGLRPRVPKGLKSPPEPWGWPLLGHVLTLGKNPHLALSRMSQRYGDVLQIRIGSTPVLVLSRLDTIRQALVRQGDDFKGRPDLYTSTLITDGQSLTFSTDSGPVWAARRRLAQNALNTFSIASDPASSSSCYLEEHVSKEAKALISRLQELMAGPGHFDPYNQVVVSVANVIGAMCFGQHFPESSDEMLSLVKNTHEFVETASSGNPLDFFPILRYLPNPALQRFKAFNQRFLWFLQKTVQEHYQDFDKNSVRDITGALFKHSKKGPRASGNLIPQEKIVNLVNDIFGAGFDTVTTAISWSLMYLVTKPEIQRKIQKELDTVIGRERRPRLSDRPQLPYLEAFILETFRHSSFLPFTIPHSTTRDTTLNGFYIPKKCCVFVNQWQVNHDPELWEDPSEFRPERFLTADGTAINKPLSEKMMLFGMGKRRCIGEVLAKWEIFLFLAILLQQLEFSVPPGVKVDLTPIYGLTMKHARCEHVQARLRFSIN
In words: Inhibition of CYP1A2 in human microsomes at 10 uM using phenacetin as substrate preincubated for 5 mins followed by NADPH addition measured 20 mins relative to control. It counts as ADME. As to conditions: probe phenacetin, read-out: TDI. In short, it runs like this:
as §3

The target of data set [4] is T3, Cytochrome P450 2C9 (Homo sapiens, UniProt P11712). In words: (§4) […] of CYP2C9 in human microsomes at 10 uM using diclofenac as substrate preincubated for 5 mins followed by NADPH addition measured 20 mins relative to control. Type of data set: ADME. The conditions noted are these: microsomes, 20 min, 10 µM.
T3 sequence (P11712 whole entry): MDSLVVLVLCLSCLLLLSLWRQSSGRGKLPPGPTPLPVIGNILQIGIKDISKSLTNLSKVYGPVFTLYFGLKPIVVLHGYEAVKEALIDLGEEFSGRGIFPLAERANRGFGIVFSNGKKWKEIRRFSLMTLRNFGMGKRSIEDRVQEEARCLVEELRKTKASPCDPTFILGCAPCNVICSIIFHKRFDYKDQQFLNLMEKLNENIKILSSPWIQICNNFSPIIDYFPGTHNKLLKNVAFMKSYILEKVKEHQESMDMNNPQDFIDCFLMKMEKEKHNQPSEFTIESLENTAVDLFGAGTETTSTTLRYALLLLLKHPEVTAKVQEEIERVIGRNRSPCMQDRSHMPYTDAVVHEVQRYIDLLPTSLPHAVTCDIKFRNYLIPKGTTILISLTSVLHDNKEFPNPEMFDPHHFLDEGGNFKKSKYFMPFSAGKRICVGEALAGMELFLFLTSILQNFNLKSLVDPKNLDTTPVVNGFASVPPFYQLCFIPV
Data set [5] concerns Rattus norvegicus. The data set is described as follows: Antipsychotic activity in Sprague-Dawley rat assessed as inhibition of PCP-induced prepulse inhibition deficit at 10 mg/kg, po pretreated for 30 mins followed by PCP addition measured after 5 mins to 10 mins. It counts as functional, organism-based. The essentials: (§5)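 Male SD rats (200-250 g) were dosed p.o. in saline with 0.5% Tween 80 and 0.2% CMC-sodium, 30 min before PCP 5 mg/kg i.p. Acoustic startle PPI was tested in startle chambers 5-10 min after PCP. Startle magnitude was the mean of pulse-alone trials. n = 11-16 per group; mean ± SEM; ANOVA with post hoc tests.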

The target of data set [6] is T4, Cytochrome P450 2D6 (Homo sapiens, UniProt P10635). The data set is described as follows: (§6) Inhibition of CYP2D6 in human microsomes at 10 uM using dextromethorphan as substrate preincubated for 5 mins followed by NADPH addition measured 20 mins relative to control. It counts as ADME. The conditions noted are these: microsomes, 20 min, 10 µM. In short, it runs like this:
as §3

Data set [7] has as its target T3, Cytochrome P450 2C9. The data set is described as follows: (§7) Inhibition of CYP2C9 in human microsomes at 10 uM using diclofenac as substrate preincubated for 5 mins followed by NADPH addition measured 20 mins relative to control. Type of data set: ADME. As to conditions: microsomes, 20 min, 10 µM. The essentials:
as §3

Data set [8] concerns Rattus norvegicus. The data set is described as follows: Antipsychotic activity in Sprague-Dawley rat assessed as inhibition of PCP-induced hyperlocomotion at 10 mg/kg, po pretreated for 30 mins followed by PCP addition measured after 5 mins for 1.5 hrs by open field test. It counts as functional, organism-based. The essentials: (§8)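 Male SD rats (200-250 g), acclimated at least 1 week. Drug was given p.o. in sterile saline with 0.5% Tween 80 and 0.2% CMC-sodium, 30 min before PCP 5 mg/kg i.p. Rats were placed in a 40×40×45 cm open-field arena 5 min after PCP and video-tracked for 90 min. Read-out was total distance travelled, reported as mean ± SEM.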

Data set [9] concerns Rattus norvegicus. In words: Antipsychotic activity in Sprague-Dawley rat assessed as inhibition of PCP-induced hyperlocomotion at 50 mg/kg, po pretreated for 30 mins followed by PCP addition measured after 5 mins for 1.5 hrs by open field test. It counts as functional, organism-based. The essentials: as §8
For data set [10], the target named is T2, CYP1A2. The data set is described as follows: Time-dependent inhibition of CYP1A2 in human microsomes at 10 uM using phenacetin as substrate preincubated for 5 mins followed by NADPH addition measured 20 mins relative to control. Type of data set: ADME. The conditions noted are these: human microsomes, probe phenacetin, read-out: TDI.
In data set [11] the test system is Rattus norvegicus. The data set is described as follows: Antipsychotic activity in Sprague-Dawley rat assessed as inhibition of PCP-induced prepulse inhibition deficit at 50 mg/kg, po pretreated for 30 mins followed by PCP addition measured after 5 mins to 10 mins. Type of data set: functional, organism-based. The essentials: as §5
In data set [12] the target is T5, CYP2C19 (Homo sapiens, UniProt P33261). In words: (§9) […] of CYP2C19 in human microsomes at 10 uM using mephenytoin as substrate preincubated for 5 mins followed by NADPH addition measured 20 mins relative to control. It counts as ADME. As to conditions: human microsomes, probe mephenytoin, read-out: TDI.
T5 sequence (P33261 whole entry, the tested form may be a part): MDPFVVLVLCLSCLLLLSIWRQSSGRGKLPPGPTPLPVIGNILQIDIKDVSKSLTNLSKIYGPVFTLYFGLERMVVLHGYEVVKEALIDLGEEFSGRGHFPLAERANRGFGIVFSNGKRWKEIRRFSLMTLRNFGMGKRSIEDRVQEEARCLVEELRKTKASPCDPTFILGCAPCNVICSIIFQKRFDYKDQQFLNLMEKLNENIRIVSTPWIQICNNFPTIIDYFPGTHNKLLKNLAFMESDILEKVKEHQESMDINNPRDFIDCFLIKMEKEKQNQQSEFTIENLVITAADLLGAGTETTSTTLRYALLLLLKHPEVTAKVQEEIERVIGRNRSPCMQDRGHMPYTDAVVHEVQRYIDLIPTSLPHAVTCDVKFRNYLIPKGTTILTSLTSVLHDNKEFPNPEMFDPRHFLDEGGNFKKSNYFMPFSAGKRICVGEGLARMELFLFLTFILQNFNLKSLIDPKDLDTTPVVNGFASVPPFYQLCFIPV
The target of data set [13] is T6, cAMP and cAMP-inhibited cGMP 3',5'-cyclic phosphodiesterase 10A (Homo sapiens, UniProt Q9Y233). In words: Inhibition of recombinant human N-terminal GST-tagged PDE10A1 (2 to 789 residues) expressed in baculovirus infected Sf9 cells at 5 uM using fluorescein-labeled cAMP as substrate preincubated for 15 mins followed by substrate addition measured after 30 mins by IMAP fluorescence polarization assay relative to control. The essentials:
(§10)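 Recombinant PDE4A1A, PDE2A1 or PDE10A1 was incubated with compound (1% DMSO, duplicate) for 15 min at RT. Fluorescein-cAMP was then added for 30 min at RT, and the reaction was stopped with IMAP binding reagent (1 h, dark). FP was read at Ex485/Em535. Inhibition was set against no-enzyme and DMSO controls. IC50 came from a four-parameter logistic fit; values are the mean of at least two measurements.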

The target of data set [14] is T7, Cytochrome P450 2C19 (Homo sapiens, UniProt P33261). In words: (§11) Inhibition of CYP2C19 in human microsomes at 10 uM using mephenytoin as substrate preincubated for 5 mins followed by NADPH addition measured 20 mins relative to control. Type of data set: ADME. The conditions noted are these: microsomes, 20 min, 10 µM. The essentials: as §3
T7 sequence (P33261 whole entry): as the sequence (P33261 whole entry, the tested form may be a part) above
The target in data set [15] is T8, CYP2D6 (Homo sapiens, UniProt P10635). The data set is described as follows: (§12) […] of CYP2D6 in human microsomes at 10 uM using dextromethorphan as substrate preincubated for 5 mins followed by NADPH addition measured 20 mins relative to control. The conditions noted are these: human microsomes, probe dextromethorphan, read-out: TDI. Type of data set: ADME.
T8 sequence (P10635 whole entry): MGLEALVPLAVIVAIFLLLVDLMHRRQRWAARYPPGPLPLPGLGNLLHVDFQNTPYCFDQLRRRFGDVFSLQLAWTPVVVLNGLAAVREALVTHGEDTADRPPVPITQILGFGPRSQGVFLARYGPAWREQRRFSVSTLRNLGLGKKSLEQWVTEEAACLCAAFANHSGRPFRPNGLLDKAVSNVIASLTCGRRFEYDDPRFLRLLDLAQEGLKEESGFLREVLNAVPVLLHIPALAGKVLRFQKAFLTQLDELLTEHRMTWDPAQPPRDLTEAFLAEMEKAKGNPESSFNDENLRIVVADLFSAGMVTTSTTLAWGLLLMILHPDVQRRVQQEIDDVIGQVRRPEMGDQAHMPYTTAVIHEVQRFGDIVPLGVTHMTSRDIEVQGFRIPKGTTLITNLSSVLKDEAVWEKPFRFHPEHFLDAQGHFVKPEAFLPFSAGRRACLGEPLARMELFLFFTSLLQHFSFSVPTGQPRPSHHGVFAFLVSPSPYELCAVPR

Data set [16] is described as follows: Half life in mouse liver microsomes at 1 uM preincubated for 5 mins followed by NADPH addition measured up to 30 mins by LC-MS/MS analysis. It counts as ADME, microsome. In short, it runs like this:
(§13)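 Liver microsomes (0.5 mg/mL) plus 1 µM compound were preincubated 5 min at 37 °C in 0.1 M phosphate buffer pH 7.4 containing EDTA and MgCl₂. NADPH started the reaction. Samples at 0, 5, 10 and 30 min were quenched with cold acetonitrile containing tinidazole internal standard and centrifuged. Parent remaining was quantified by LC/MS/MS.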

The nature of data set [17]: Half life in human liver microsomes at 1 uM preincubated for 5 mins followed by NADPH addition measured up to 30 mins by LC-MS/MS analysis. Type of data set: ADME, microsome. In short, it runs like this: as §13
Another data set deals with PDE2A1 (Homo sapiens, UniProt O00408). In words: Inhibition of recombinant human N-terminal FLAG-tagged PDE2A1 (2 to 941 residues) expressed in baculovirus infected Sf9 cells at 1 uM using fluorescein-labeled cAMP as substrate preincubated for 15 mins followed by substrate addition measured after 30 mins by IMAP fluorescence polarization assay relative to control. The conditions noted are these: probe fluorescein-labeled cAMP. In short, it runs like this:
as §10

Data set [18] addresses T6, cAMP and cAMP-inhibited cGMP 3',5'-cyclic phosphodiesterase 10A. The data set is described as follows: Inhibition of recombinant human N-terminal GST-tagged PDE10A1 (2 to 789 residues) expressed in baculovirus infected Sf9 cells using fluorescein-labeled cAMP as substrate preincubated for 15 mins followed by substrate addition measured after 30 mins by IMAP fluorescence polarization assay. The essentials: as §10

For data set [19], the target named is T9, Cytochrome P450 3A4 (Homo sapiens, UniProt P08684). The description is as §1. It counts as ADME. As to conditions: microsomes, 20 min, 10 µM.
T9 sequence (P08684 whole entry): as the sequence (P08684 whole entry) above
Data set [20] deals with T10, CYP2C9 (Homo sapiens, UniProt P11712). The description is as §4. The conditions noted are these: human microsomes, probe diclofenac, read-out: TDI. It counts as ADME.
T10 sequence (P11712 whole entry): as the sequence (P11712 whole entry) above
Data set [21] concerns the target T8, CYP2D6. The description is as §6. It counts as ADME. As to conditions: human microsomes, probe dextromethorphan, read-out: TDI. The essentials:
as §3

In data set [22] the target is T10, CYP2C9. The description is as §7. It counts as ADME. The conditions noted are these: human microsomes, probe diclofenac, read-out: TDI. In short, it runs like this:
as §3

Data set [23] addresses T5, CYP2C19. The description is as §11. Type of data set: ADME. The conditions noted are these: human microsomes, probe mephenytoin, read-out: TDI. In short, it runs like this: as §3
Data set [24] deals with T9, Cytochrome P450 3A4. The data set is described as §2. It counts as ADME. As to conditions: microsomes, 20 min, 10 µM. In short, it runs like this:
as §3

In data set [25] the target is T7, Cytochrome P450 2C19. The data set is described as §9. It counts as ADME. As to conditions: microsomes, 20 min, 10 µM.
Data set [26] addresses T4, Cytochrome P450 2D6. The data set is described as §12. Type of data set: ADME. The conditions noted are these: microsomes, 20 min, 10 µM.

pIC50: −log10 of the molar value. The source made the active and inactive calls. No cut-off for these calls is given here.

T6 sequence (Q9Y233 whole entry, the tested form may be a part): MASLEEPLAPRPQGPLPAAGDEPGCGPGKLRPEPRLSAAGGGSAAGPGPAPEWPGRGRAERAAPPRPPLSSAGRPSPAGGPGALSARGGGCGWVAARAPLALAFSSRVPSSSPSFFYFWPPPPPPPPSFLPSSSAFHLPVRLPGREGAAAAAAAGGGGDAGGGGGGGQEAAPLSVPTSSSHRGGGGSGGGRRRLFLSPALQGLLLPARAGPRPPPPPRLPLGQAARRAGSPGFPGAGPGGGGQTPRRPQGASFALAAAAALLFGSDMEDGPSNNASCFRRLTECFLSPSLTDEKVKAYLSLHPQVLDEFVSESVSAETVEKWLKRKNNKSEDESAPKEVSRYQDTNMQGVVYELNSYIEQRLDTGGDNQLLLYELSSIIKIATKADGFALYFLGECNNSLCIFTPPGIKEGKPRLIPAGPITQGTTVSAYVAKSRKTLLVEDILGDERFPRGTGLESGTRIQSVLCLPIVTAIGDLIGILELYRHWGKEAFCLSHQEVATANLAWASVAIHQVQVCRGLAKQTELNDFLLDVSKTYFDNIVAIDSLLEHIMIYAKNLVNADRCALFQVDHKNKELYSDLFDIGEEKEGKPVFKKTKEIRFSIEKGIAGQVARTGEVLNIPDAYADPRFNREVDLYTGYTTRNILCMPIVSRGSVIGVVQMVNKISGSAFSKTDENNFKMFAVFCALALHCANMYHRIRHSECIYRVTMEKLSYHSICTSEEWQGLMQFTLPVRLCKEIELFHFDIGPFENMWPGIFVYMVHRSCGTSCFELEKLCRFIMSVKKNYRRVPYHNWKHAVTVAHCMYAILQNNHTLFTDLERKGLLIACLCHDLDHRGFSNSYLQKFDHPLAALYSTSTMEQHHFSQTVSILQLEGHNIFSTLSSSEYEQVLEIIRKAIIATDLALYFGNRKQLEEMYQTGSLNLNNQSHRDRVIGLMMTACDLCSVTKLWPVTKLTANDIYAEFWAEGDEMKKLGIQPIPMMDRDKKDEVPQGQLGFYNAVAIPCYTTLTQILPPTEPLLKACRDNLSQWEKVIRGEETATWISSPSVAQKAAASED
T4 sequence (P10635 whole entry): as the sequence (P10635 whole entry) above
Chain of PDE2A1 (O00408 whole entry, the tested form may be a part): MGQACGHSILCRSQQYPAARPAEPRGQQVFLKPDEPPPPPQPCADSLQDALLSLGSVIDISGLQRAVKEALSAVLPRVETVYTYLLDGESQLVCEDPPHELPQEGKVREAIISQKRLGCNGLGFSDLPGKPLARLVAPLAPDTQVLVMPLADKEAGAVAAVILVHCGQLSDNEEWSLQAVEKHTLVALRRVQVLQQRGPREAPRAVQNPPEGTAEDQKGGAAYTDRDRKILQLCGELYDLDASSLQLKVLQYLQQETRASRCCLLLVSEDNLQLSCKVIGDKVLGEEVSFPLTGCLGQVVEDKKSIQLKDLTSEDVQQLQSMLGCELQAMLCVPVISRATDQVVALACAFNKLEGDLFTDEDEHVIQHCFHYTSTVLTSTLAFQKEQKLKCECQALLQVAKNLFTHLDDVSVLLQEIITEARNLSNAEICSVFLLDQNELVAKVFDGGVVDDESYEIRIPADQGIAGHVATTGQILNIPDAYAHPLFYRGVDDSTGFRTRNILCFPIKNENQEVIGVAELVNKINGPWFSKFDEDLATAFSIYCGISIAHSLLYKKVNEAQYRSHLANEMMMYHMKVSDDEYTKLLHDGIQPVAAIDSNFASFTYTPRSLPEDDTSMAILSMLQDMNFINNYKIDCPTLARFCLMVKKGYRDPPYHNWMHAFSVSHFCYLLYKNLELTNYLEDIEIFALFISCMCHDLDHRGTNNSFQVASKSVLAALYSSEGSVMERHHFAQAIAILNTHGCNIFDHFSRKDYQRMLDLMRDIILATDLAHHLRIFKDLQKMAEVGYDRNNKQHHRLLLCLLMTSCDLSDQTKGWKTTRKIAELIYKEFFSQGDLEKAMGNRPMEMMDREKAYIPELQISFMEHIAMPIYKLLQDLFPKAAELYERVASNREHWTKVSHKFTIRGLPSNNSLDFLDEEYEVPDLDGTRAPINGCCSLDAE

`Cc1nc2c(N3CCOCC3)ncnc2n1Cc1ccc(-c2cncnc2)cc1`: the inhibition at 20 min, 10 µM on CYP3A4 [1] was found to be 20%; on CYP3A4 [2], 22%; on CYP1A2 [3], 12%; at CYP1A2 [10], 10%; on CYP2C19 [12], 90%; at CYP2D6 [15] it was 30%. The TDI entry on Cytochrome P450 2C9 [4], at Cytochrome P450 2D6 [6], at Cytochrome P450 2C9 [7] and at Cytochrome P450 2C19 [14] was “Not Active” each time. Besides, the inhibition entry in the data set on Rattus norvegicus [5] and in the data set with Rattus norvegicus [8] was “Active” in each case. Besides, the inhibition result with Rattus norvegicus [9] and in the data set with Rattus norvegicus [11] was “inactive” each time. Also, the inhibition in data set [13] is 97%. For the same compound, the half-life at 1 µM in data set [16] worked out at 69.3 min; in [17], 49.5 min. For the same compound, the inhibition at 0.5 h, 1 µM at PDE2A1 was found to be 4%. For the same compound, in [18], the pIC50 was 7.12.
For `Cc1cc(-c2ccc(Cn3c(C)nc4c(N5CCOCC5)ncnc43)cc2)ccn1`, the TDI entry at Cytochrome P450 3A4 [19] is “Not Active”. In addition, the inhibition at 20 min, 10 µM on CYP3A4 [2] is 12%; at CYP1A2 [3] it was 34%; on CYP2C9 [20], 10%; on CYP2D6 [21] it was 6%; at CYP2C9 [22], 18%; on CYP1A2 [10] it was 30%. The inhibition at 20 min, 10 µM on CYP2C19 [12] was 70%; on CYP2C19 [23], 21%; at CYP2D6 [15], 60%. Also, the inhibition in [13] was 98%. The half-life at 1 µM was determined as 23.9 min in data set [16] and 18.2 min in [17]. For the same compound, the pIC50 in data set [18] was 7.25.
On to `Cc1ccc(-c2ccc(Cn3cnc4c(N5CCOCC5)ncnc43)cc2)cc1`, for which the TDI entry at Cytochrome P450 3A4 [19], at Cytochrome P450 3A4 [24], at Cytochrome P450 2C9 [4], at Cytochrome P450 2C19 [25] and at Cytochrome P450 2D6 [26] was “Not Active” in each case. Also, the inhibition at 20 min, 10 µM on CYP1A2 [3] is 12%; on CYP2D6 [21] it was 6%; at CYP2C9 [22], 30%; at CYP1A2 [10], 20%; at CYP2C19 [23], 44%. In addition, the inhibition in data set [13] is 97%. Further, the half-life at 1 µM in data set [16] came out at 49.5 min; in [17] it was 22.4 min. Further, the negative-log IC50 (pIC50) in data set [18] was 7.12.
